Compounds with a hit are over-represented: about 2.1% of the library has one in this group of screens.
GRK2 aptamer HTS: human GRK2 inhibition via aptamer displacement. AID 488847. P25098. hit rate 0.59% among 330,000. inhibition of aptamer binding, % at 10 µM. bead flow cytometry, FAM-aptamer displacement from GRK2;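 active means inhibition of aptamer binding above 40%, roughly 3 SD of noise, on plates passing a quality check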;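 further: median bead fluorescence of bound FAM aptamer so fluorescent compounds give negative values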
Target sequence (P25098 whole entry, looked up): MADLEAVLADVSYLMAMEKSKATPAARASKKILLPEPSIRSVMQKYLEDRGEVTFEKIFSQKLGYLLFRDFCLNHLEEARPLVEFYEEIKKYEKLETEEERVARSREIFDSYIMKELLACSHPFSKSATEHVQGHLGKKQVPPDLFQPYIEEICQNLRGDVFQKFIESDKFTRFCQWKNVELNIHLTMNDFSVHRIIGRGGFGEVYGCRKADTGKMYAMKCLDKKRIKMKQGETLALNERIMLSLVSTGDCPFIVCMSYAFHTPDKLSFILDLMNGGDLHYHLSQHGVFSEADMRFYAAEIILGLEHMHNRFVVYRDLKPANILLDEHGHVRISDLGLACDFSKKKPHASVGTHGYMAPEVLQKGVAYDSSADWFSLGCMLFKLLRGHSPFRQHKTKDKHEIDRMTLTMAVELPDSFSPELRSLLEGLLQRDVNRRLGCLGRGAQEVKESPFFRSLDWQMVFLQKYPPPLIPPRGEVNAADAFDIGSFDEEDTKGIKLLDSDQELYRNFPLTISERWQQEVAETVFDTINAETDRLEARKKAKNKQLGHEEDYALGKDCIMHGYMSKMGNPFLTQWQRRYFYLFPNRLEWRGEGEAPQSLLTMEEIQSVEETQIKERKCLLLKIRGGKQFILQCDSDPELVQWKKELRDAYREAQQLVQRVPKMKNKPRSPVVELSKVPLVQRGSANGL
LMPTP block: blocks human LMPTP phosphatase; recombinant LMPTP-A, OMFP fluorogenic substrate, fluorescence intensity; hit rate 0.22% among 360,000; inhibition, % at 20 µM;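 active means compounds that cut the enzyme signal by at least half of the control window in the single-dose screen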;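 further: plate controls were DMSO wells with enzyme plus substrate for no effect and substrate without enzyme for full effect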
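Test system – LMPTP-A phosphatase enzyme · Quantity – 0.625 nM LMPTP-A final · Reagent – OMFP substrate, 400 µM final · Dosing – one test concentration per compound, 20 µM, with 3% DMSO overall · Timing – 50 min enzyme reaction at room temperature, protected from light · Detection – fluorescence intensity · Controls – substrate-only low control, DMSO enzyme-plus-substrate high control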
SUMO1 PPI mod: SUMO1-SIM interaction modulation | P63165 | SUMO1 binding to a labelled peptide, TR-FRET, 1 h | inhibition, % at 20 µM | hit rate 0.33% among 360,000; in the data active means inhibition above about 37%
DNMT1 block: blocks human DNA methyltransferase DNMT1 | P26358 | DNMT1 molecular beacon, Hinp1I cleavage, fluorescence | inhibition (reported as % activation of signal), % at 10 µM | hit rate 0.83% among 360,000; in the data active means inhibition above about 50%
Scp-1 inhibitor: Scp-1 (human) phosphatase inhibition. Q9GZU7. Recombinant Scp1, phosphopeptide, malachite green phosphate absorbance. inhibition, % at 20 µM. hit rate 0.88% among 340,000;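 active means inhibition above about 50% at 20 µM, limit read from the data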;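 further: plate controls were DMSO wells with enzyme for no effect and wells lacking enzyme for full effect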
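Test system – truncated SCP-1 phosphatase (76-261aa) · Reagent – Phosphorylated 17-residue peptide substrate · Incubation – 45 min room-temperature reaction, 5 min colour, 30 min stabiliser · Detection – colorimetric phosphate reagent with accelerator and stabiliser, absorbance at 630 nm · Measure – % inhibition at 20 µM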
STEP block: inhibitors of human striatal-enriched phosphatase STEP | AID 588621 | P54829 | hit rate 0.25% among 360,000 | inhibition, % at 20 µM | recombinant STEP, OMFP fluorogenic substrate, fluorescence;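 active means inhibition at 20 µM, scaled per plate between control wells, above about 37%, limit read from the data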;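 further: 0% = DMSO with enzyme and substrate and 100% = substrate only without enzyme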
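System: isolated STEP enzyme; schedule: 20 min enzyme reaction at room temperature, protected from light; medium: Bis-Tris buffer pH 6.0, 2.5 mM DTT, 0.005% Tween 20; signal: fluorescence, 480/540 nm; dosing: single compound dose of 20 µM, 1% DMSO final; also added: OMFP substrate, 25 µM final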
Beacon interf DR: shows spectral interference in the DNMT1 beacon assay. molecular beacon fluorescence, spectral interference counter-screen. shares compounds with DNMT1 block. 200 tested, under 10 active. IC50, µM
DNMT1 confirm: DNMT1 inhibition confirmation, single concentration; shares compounds with DNMT1 block; DNMT1 molecular beacon HinP1I cleavage, fluorescence; inhibition, % at 10 µM; hit rate 8% among 2,300; AID 602385;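 active means average inhibition of at least 30% in the single-concentration confirmation test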
Beacon interf: beacon fluorescence artifact counter-screen; AID 602387; activation (fluorescence interference), % at 10 µM; hit rate 1% among 2,300; DNMT1 molecular beacon spectral interference counterscreen, fluorescence 485/520; shares compounds with DNMT1 block;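 active means activation of at least 30% at 10 µM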;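 further: DNMT1 catalytic domain with a HinP1I cleavage step and a FAM/dabcyl DNA beacon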
STEP inh conf: STEP (human) phosphatase inhibition, single concentration confirmation; shares compounds with STEP block; recombinant STEP, OMFP fluorogenic substrate, fluorescence; inhibition, % at 20 µM; hit rate 32% among 520;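 further: 0% = enzyme with substrate plus DMSO and 100% = substrate without enzyme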
* hit, by the source's call; x = no result given. Unless noted, how the calls were made is not given here.

SMILES	GRK2 aptamer HTS	LMPTP block	SUMO1 PPI mod	DNMT1 block	Scp-1 inhibitor	STEP block	DNMT1 confirm	Beacon interf	others
O=C1c2ccccc2-c2cc3ccccc3cc21	x	1	-25	3	-8	0	x	x
CCC(C)N1C(=O)/C(=C/c2ccc3c(c2)CCN3CCCCl)C(=O)NC1=S (configuration not stated)	2	2	-1	85*	-5	0	12	-3
NN=C1C(Cl)=C(Cl)C(Cl)=C1Cl	x	84*	12	108*	x	72*	x	x	STEP inh conf=67*
C=CCN1Cc2ccccc2-n2nncc2C1	x	-1	2	7	x	0	x	x
C=CCNC(=O)c1c(N)n(Cc2ccco2)c2nc3ccccc3nc12	1	3	20	102*	26	7	0	-1
O=c1[nH]c(=O)n(CCc2ccc(F)cc2)c(O)c1C=NCc1ccc2c(c1)OCO2	0	50*	0	78*	-6	14	1	3
CCCCn1c(NC(=O)c2ccc(Br)o2)c(C(=O)OCC)c2nc3ccccc3nc21	78*	2	45*	70*	-3	-1	-1	-5
CN(C)[C@@H]1C(=O)C(C(N)=O)=C(O)[C@@]2(O)C(=O)C3=C(O)c4c(O)ccc(Cl)c4[C@@](C)(O)C3C[C@@H]12 (some centres not stated)	x	19	14	56*	-1	2	2	0
COc1ccc(C(=O)C2CCCN(CC3CCCCC3)C2)cc1OC (configuration not stated)	x	0	-8	3	x	-2	x	x
Cc1cc(C(=O)OC(C)C(=O)Nc2ccccc2)c(C)n1C1CC1 (configuration not stated)	x	0	0	-3	x	0	x	x
C=CC12CN(C)C3C4COC(CC41)C1(C(=O)Nc4ccccc41)C32 (configuration not stated)	x	0	3	-4	x	2	x	x
O=C1NC(=S)NC(=O)C1=Cc1c(Cl)cccc1Cl	x	3	9	14	12	2	x	x
COc1ccc(CCn2c(O)c(C=NCc3ccc4c(c3)OCO4)c(=O)[nH]c2=O)cc1OC	4	1	0	-1	-9	0	x	x
O=C1c2ccccc2-c2cccc3cccc1c23	x	11	-15	54*	49	6	35*	2	Beacon interf DR=>99
O=C1NC(=O)C(=Cc2ccc(-c3ccccc3[N+](=O)[O-])o2)C(=O)N1	0	1	-16	2	42	3	x	x
N#CC(C#N)=C(N)c1cccnc1	1	0	2	62*	-4	-1	2	4
CC(C)(C)n1nnnc1C(c1ccnc2ccccc12)N1CCC2(CC1)C(=O)NCN2c1ccccc1 (configuration not stated)	x	2	1	-4	x	-2	x	x
O=c1[nH]c2ccccc2n1C1CCN(C(CCc2ccccc2)c2nnnn2C2CCCC2)CC1 (configuration not stated)	x	6	5	-12	x	3	x	x
CCCCn1nnnc1C(CCSC)N1CCC2(CC1)C(=O)NCN2c1ccccc1 (configuration not stated)	x	0	4	-2	x	-1	x	x
CN1C(=O)NC(=O)/C(=C\c2ccc([N+](=O)[O-])o2)C1=O	14	11	34	101*	53*	44*	112*	-2	Beacon interf DR=>99
CC1=C(O)C(=O)C=C2C1=CC=C1C2(C)CCC2(C)C3CC(C)(C(=O)O)CCC3(C)CCC12C (configuration not stated)	x	2	12	36	-8	0	x	x
Cc1cccc(N2C(=O)NC(=O)/C(=C\c3ccc4c(c3)CCCN4Cc3ccccc3)C2=O)c1	0	7	1	26	-9	-2	x	x
O=C1NC(=O)C(=Cc2ccc(-c3cc(Cl)ccc3[N+](=O)[O-])o2)C(=O)N1	x	23	11	78*	69*	9	2	-3
O=C1C=C(N2CC2)c2ccccc2C1=O	x	17	65*	121*	x	7	88*	-10	Beacon interf DR=>99
CN1/C(=C\C=C2C(=O)NC(=S)NC2=O)C(C)(C)c2ccccc21	x	20	-35	81*	0	-61	55*	51*
SMILES	GRK2 aptamer HTS	LMPTP block	SUMO1 PPI mod	DNMT1 block	Scp-1 inhibitor	STEP block	DNMT1 confirm	Beacon interf	others
O=Cc1c(C(=O)O)n(Cc2ccc(Cl)cc2)c2ccccc12	1	0	10	95*	-3	-6	15	1
CCCCCN1C(=O)c2cc(OC)ccc2[C@@]2(C(=O)OCC)Cc3cc(Cl)ccc3[C@@H]12	x	6	4	x	x	x	x	x
CCC1C(c2cc(OC)c(OC)c(OC)c2)c2cc3c(cc2OC1N1CCCC1)OCO3 (configuration not stated)	x	0	4	6	-3	1	x	x
Cn1cccc1/C=C1/C(=O)NC(=S)N(Cc2ccc(F)cc2)C1=O	2	15	64*	91*	11	1	105*	-5	Beacon interf DR=>99
CC(C)(C)C1(CCO)C(=O)NC(=S)NC1=O	x	-1	-1	-1	-5	-4	x	x
O=C(Cc1ccccc1)OCCNC(=O)c1cccnc1	0	-1	1	2	-3	-4	x	x
CC[C@H]1c2ccccc2[C@@H]2CC[C@H]1N2c1ccccc1	x	2	2	x	x	x	x	x
CCCCCCn1c(=O)c(C(=O)Nc2ncccc2O)c(O)c2ccccc21	0	20	15	70*	0	7	1	4

Screening results deposited in PubChem by several laboratories.
